From the M2OR odorant receptor database

Target: T1, OR1G1 (Homo sapiens) (UniProt P47890)
T1 sequence (whole entry): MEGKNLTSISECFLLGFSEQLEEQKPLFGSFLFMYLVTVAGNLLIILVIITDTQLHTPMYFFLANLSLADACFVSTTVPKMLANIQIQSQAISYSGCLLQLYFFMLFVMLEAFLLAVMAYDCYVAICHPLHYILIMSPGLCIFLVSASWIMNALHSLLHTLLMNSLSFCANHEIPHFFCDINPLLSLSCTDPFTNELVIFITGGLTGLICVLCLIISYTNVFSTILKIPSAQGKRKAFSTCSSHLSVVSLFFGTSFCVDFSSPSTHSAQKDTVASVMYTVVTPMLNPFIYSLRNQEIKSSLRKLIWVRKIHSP
Conditions: stereoisomer not certain
Summary of the method: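 Transient luciferase assays in mammalian cell lines were common, though methods varied by source. The values come from published papers and their supplementary material, with extra details from the original authors when needed. Responsive refers to a measured signal the original authors judged statistically different from baseline, and non-responsive (inactive) to the remainder.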

Structure (SMILES)	odorant receptor agonist call;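 note: active if original authors judged signal statistically different from baseline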
CCCCCCO	active
C=CC(C)(CCC=C(C)C)OC(C)=O (centres undefined)	inactive
CCCCCCCCCC(=O)OCC	active
CCCCCCCC(C)O (centres undefined)	active
CCCCCCCCC(=O)OCC	active
CCCCC1CCC(=O)O1 (centres undefined)	inactive
CC(=O)OCc1ccccc1	inactive
CCCCCCCCCCO	active
Cc1ccc(C(C)C)c(O)c1	active
CCCCC(O)CCC (centres undefined)	active
C=CCOC(=O)COCCC(C)C	inactive
CSC	inactive
CCCCCCC(=O)OC	inactive
COc1ccc(C)cc1	inactive
CC(C)=CCCC(C)CC=O (centres undefined)	active
c1ccc2[nH]ccc2c1	inactive
CCCCCCCCCCCCO	active

Structure (SMILES)	odorant receptor agonist call;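 note: active if original authors judged signal statistically different from baseline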
CCOC(=O)C(C)C	inactive
C=CC(C)(O)CCC=C(C)CCC=C(C)C (centres undefined)	inactive
CCCCCCCCCCC(C)=O	inactive
CCCCCCC(C)=O	inactive
CCCCCCC1CCC(=O)O1 (centres undefined)	active
CCCCCCCC(=O)[O-].[H+]	inactive
CCOC(=O)CC1(C)OCCO1	inactive
c1ccc2scnc2c1	active
COC1CC2CC1C1CC(C=O)CC21 (centres undefined)	inactive
CC(C)=CCCC(C)=CCO	active
CCC(=O)C=CC1C(C)=CCCC1(C)C (centres undefined)	inactive
CC(=O)CCC=C(C)C	inactive
CCCCCCC(=O)OCC	inactive
CCCCCC1C(=O)CCC1CC(=O)OC (centres undefined)	active
CCCC(=O)SC	active
CCCCCCCO	active
CC(C)(C)C1CCCCC1OCCCCO (centres undefined)	inactive
